This series is described as follows: Toxicity liver stage against HepG2, at 10uM. It is filed as cell-based. The arrangement: test concentration 10 uM, cell line HepG2-A16-CD81EGFP. The note with it: human, HepG2-A16-CD81EGFP cells; read-out: INHIBITION
The essentials: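 Uninfected HepG2-A16-CD81EGFP cells, 3 × 10^3 per well, 1536-well, plated on prespotted compound at 10 μM final, parasite-free screening media added to match infected plates; puromycin 10 μM positive, DMSO 0.5% negative; run in parallel with 48 h PbLuc assay at 37 °C, 5% CO2; viability by CellTiter-Glo luminescence, normalized to controls.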
Consider `Cc1ccc(SCC2CNc3nc4ccccc4c(=O)n32)c(C)c1` (configuration not stated), for which the cytotoxicity at 10 µM was found to be 6.76%.
The value for `CC(C)NC(=O)NC[C@H]1OC[C@@H](NCc2ccc(S(C)(=O)=O)cc2)[C@@H]1O` was 6.7%; that for `CN1CCC(N2CCOC[C@H]2c2nc(C(C)(C)C)c[nH]2)CC1` was 2.73%; that for `Cc1ccc(CN2C[C@H](O)C[C@H]2c2nc(-c3ccc(F)cc3)no2)cc1` was -0.456%.
Regarding `O=C(C1CC1)N1CCN2C[C@@H](CO)[C@H](c3ccccc3)[C@H]2C1`, the cytotoxicity at 10 µM was 8.52%.
Turning to `COc1cccc2ccn(CC(=O)NCC(C)C)c12`, the cytotoxicity at 10 µM is -36.5%.
Regarding `N#Cc1cccc(C(=O)N2CC(c3nc(-c4cccnc4)no3)C2)c1`, the cytotoxicity at 10 µM was -6.03%.
With `Cc1ccc(S(=O)(=O)N2CCC(Oc3cccnn3)CC2)c(C)c1`, the cytotoxicity at 10 µM came out at 3.47%.
Regarding `CC/N=c1\nc(NCC)nc2n1C(O)(Nc1ccc(C)cc1C)CS2` (configuration not stated), the cytotoxicity at 10 µM is -1.95%.
As for `CCOc1cc(CNCCCn2ccnc2)cc(Cl)c1OC`, the cytotoxicity at 10 µM was -5.21%.
For `Cc1cc(=O)n2c3c(cc(S(=O)(=O)NC4CC4)cc13)CCC2`, the cytotoxicity at 10 µM is -32.3%.
The value for `Cn1nnc(NCc2ccc(-c3ccc(Cl)cc3)o2)n1` was -7.15%; that for `Cc1nn(C)c(C)c1CNC(=O)CCn1ncc2c(Cl)cccc21` was 8.38%; that for `CC(C)=CCCC1(C)C=Cc2c(cc(C)n(CCC(=O)O)c2=O)O1` (configuration not stated) was 3.46%.
Consider `Cc1cc(-c2cc(N)c(=O)n(CC(=O)NCC3CCCCC3)n2)c(C)o1`, for which the cytotoxicity at 10 µM is -21.1%.
To `CN1CCCC(Cc2ccnc3ccncc23)CC1` (configuration not stated) belongs -0.336%; to `O=C(CCn1cncn1)NC1CCS(=O)(=O)C1` (configuration not stated), -45.4%; to `O=C(Nc1cccnc1N1CCSCC1)c1ccc2c(c1)OCO2`, -6.14%.
Regarding `Cc1nc(CN(C)C2CCN(CC(=O)N(C)CCC#N)C2)no1` (configuration not stated), the cytotoxicity at 10 µM was -3.6%.
`COc1cc(CNCCC(N)=O)c2c(c1)CC(C)O2` (configuration not stated): the cytotoxicity at 10 µM amounted to 8.41%.
Regarding `CNC(=O)CS(=O)(=O)NC1CCC(C)CC1` (configuration not stated), the cytotoxicity at 10 µM was -8.18%.
As to `N#CCCN(C(=O)CCc1cccnc1)c1ccc2c(c1)OCCO2`, the cytotoxicity at 10 µM was -5.34%.
For `Cc1nc2cc(=O)[nH]n2c(C)c1CC(=O)Nc1cnn(C(C)(C)C)c1`, the cytotoxicity at 10 µM came to 15%.
For `O=C(Nc1ccccc1)C1CCN(C(=O)COc2ccccc2F)CC1`, the cytotoxicity at 10 µM was 8.94%.
Turning to `CC(C)N(C)CC(=O)Nc1ccc(-n2ccc(C(N)=O)n2)cc1`, the cytotoxicity at 10 µM was -3.54%.
The value for `COc1ccc(OC)c(C(C)NC(=O)Nc2nnc(C)s2)c1` (configuration not stated) was 14.7%; that for `CC(NC(=O)Cc1ccccc1F)C(=O)N1CCS(=O)(=O)CC1` (configuration not stated) was 8.68%; that for `COCCN(Cc1ccc(F)cc1Cl)C(=O)c1cc(C)no1` was 8.75%.
In the case of `Cc1[nH]ncc1C(=O)N1CCOC(c2cccs2)C1` (configuration not stated), the cytotoxicity at 10 µM turned out to be 8.8%.
For the compound `c1coc(-c2noc(CN3CCc4c(ncn4C4CC4)C3)n2)c1`, the cytotoxicity at 10 µM is -8.12%.
For the compound `CC1CN(C(=O)c2cc(=O)[nH]c3ccc(F)cc23)CCO1` (configuration not stated), the cytotoxicity at 10 µM worked out at 19.3%.
With `CN(Cc1ccccc1NCc1cccnc1)C(=O)c1cccs1`, the cytotoxicity at 10 µM worked out at 0.205%.
Take `COc1ccc(NC(=O)C2CCCO2)cc1OCc1cccnc1` (configuration not stated): the cytotoxicity at 10 µM is -23.6%.
Regarding `CN1CC(NC(=O)Cc2csc(C(C)(C)C)n2)CCC1=O` (configuration not stated), the cytotoxicity at 10 µM worked out at 1.82%.
Turning to `Cc1ccc(SC2CCCC2)c(C(=O)NCCc2n[nH]c(=O)[nH]2)c1`, the cytotoxicity at 10 µM was -45.3%.
For the compound `Cn1c(CCN2CCN(CCc3ccccc3)CC2)nc2ccccc21`, the cytotoxicity at 10 µM was -43.7%.
For the compound `CC(NCc1cnn(C)c1)c1ccc(OCc2nccn2C)cc1` (configuration not stated), the cytotoxicity at 10 µM was -7.16%.
For the compound `CN(C)Cc1ccc(CNC(=O)NCC2(C)CCCS2)cc1` (configuration not stated), the cytotoxicity at 10 µM was -12.9%.
The value for `CC(C)n1nccc1NC(=O)CN1CCc2sccc2C1` was 0.583%.
For the compound `CCOC(C)c1noc(CN(C)C(=O)c2ccncc2)n1` (configuration not stated), the cytotoxicity at 10 µM amounted to 14.5%.
With `Cc1nc(CN2CCC3(C2)CN(C(=O)c2ccc[nH]2)C3)cs1`, the cytotoxicity at 10 µM was -112%.
Regarding `Cc1cccc(S(=O)(=O)N2C[C@@H]3C[C@@H](c4nc(C)no4)O[C@@H]3C2)c1`, the cytotoxicity at 10 µM was -1.05%.
For `Cn1ccc(-c2cc(C(=O)N3CCCCC3)c3ccccn23)n1`, the cytotoxicity at 10 µM was -45.7%.
Regarding `CN(C)C(=O)N1CCn2cc(CNC(=O)CC3CC3)nc2C1`, the cytotoxicity at 10 µM was -80.2%.
As for `Cc1cccc(C(=O)N2CCn3cc(CN4CCCCC4)nc3C2)n1`, the cytotoxicity at 10 µM was -79%.
Turning to `O=C1NC2(CCN(Cc3cccnc3)CC2)CC1c1ccncc1` (configuration not stated), the cytotoxicity at 10 µM was 5.33%.
As to `COCCc1nc(CSc2ccncc2)n(C)n1`, the cytotoxicity at 10 µM was -5.93%.
To `CCCn1ncc(-c2ccnc(NC3CCSC3)n2)c1C` (configuration not stated) belongs 2.65%; to `Cc1n[nH]c(C)c1CCC(=O)NCC1CCOc2ccccc2C1` (configuration not stated), -45.6%.
`CCC(Nc1cccc(OC)c1)C(=O)N(CCO)Cc1nccs1` (configuration not stated): the cytotoxicity at 10 µM was found to be 3.94%.
Turning to `O=c1[nH]c(-c2ccc(F)cc2)nc2c1CCNC2`, the cytotoxicity at 10 µM was -2.47%.
Take `CCC1CCC(NCCN2CCOCC2)CC1` (configuration not stated): the cytotoxicity at 10 µM came out at 3.62%.
`CC(C)[C@H]1CN(c2cnccn2)C[C@@H]1NC(=O)C1(C#N)CCOCC1`: the cytotoxicity at 10 µM was -6.35%.
Regarding `CN(C)CCn1ccnc1C1CCCN(c2nccc3ccccc23)C1` (configuration not stated), the cytotoxicity at 10 µM was -7.55%.
To `CC[C@@]1(O)CCN(c2ncc(Cl)cc2F)C[C@H]1O` belongs 2.38%; to `Cc1nccn1CCCN1CCCC(c2ccccc2)C1` (configuration not stated), -24.8%; to `CC(=O)c1ccc(CN2CCCC23CCN(c2ccccn2)CC3)cc1`, 1.5%.
On to `Cc1nc(C)n(CCNS(=O)(=O)NCc2ccccc2)n1`, for which the cytotoxicity at 10 µM was -11.4%.
Take `CN1CC2(CCN(c3ncnc4c3CCNC4)CC2)OC1=O`: the cytotoxicity at 10 µM is -3.2%.
As for `COc1ccc(C(=O)N2CCOCC(CO)C2)cc1N1CCOCC1` (configuration not stated), the cytotoxicity at 10 µM was -14%.
`CN1CCC(Oc2ccc(-n3ccnc3-c3ccncc3)cc2)CC1`: the cytotoxicity at 10 µM is -3.05%.
Take `O=C(CN1CCOC1=O)N1CCc2nnc(Cc3ccccc3)n2CC1`: the cytotoxicity at 10 µM is -45.6%.
The value for `O=C(c1ccccn1)N1CCc2c(nc(N3CCCC3)[nH]c2=O)C1` was -5.71%; that for `C=Cn1ncc(CN2C[C@@H]3CCCN3C[C@@H]2Cc2ccccc2)c1C` was -5.74%; that for `Cc1nc(CN2CCCC2c2noc(C3CC3)n2)oc1C` (configuration not stated) was -8.13%.
Regarding `Cc1ccccc1C1(C(=O)NCCN2CCCC(C)C2)CCOCC1` (configuration not stated), the cytotoxicity at 10 µM is -2.34%.
For `COCCn1cc(NC(=O)NCC(c2cccc(F)c2)N(C)C)cn1` (configuration not stated), the cytotoxicity at 10 µM is -5.6%.
On to `Cc1cnn(CC2CN(Cc3nc(-c4ccsc4)no3)CCO2)c1` (configuration not stated), for which the cytotoxicity at 10 µM is -9.74%.
As for `CC(C)c1nc(CN2CCOC(CNc3cccnn3)C2)cs1` (configuration not stated), the cytotoxicity at 10 µM was -2.93%.
As for `c1cc2n(n1)CC(CNCc1ccc(OC3CCCCC3)nc1)CN2` (configuration not stated), the cytotoxicity at 10 µM was -8.49%.
The value for `Cc1nc(C)n(CC2CN(c3ccc(C#N)cn3)CCO2)n1` (configuration not stated) was -10.5%; that for `CCc1nnsc1C(=O)NCCn1nc2ccccn2c1=O` was -2.04%.
With `Cc1nnc(NCc2ccccc2Cl)c(C#N)c1C`, the cytotoxicity at 10 µM was -5.06%.
On to `CC(NC(=O)NCCN1CCCCCC1=O)c1nncn1C` (configuration not stated), for which the cytotoxicity at 10 µM is -7%.
The value for `CC(Cn1cccn1)NC(=O)NCCc1cnn(C)c1` (configuration not stated) was -0.0611%.
As to `CCN1CCN(C2CCN(Cc3cc(C)on3)CC2)C1=O`, the cytotoxicity at 10 µM was -5.74%.
The value for `COc1cccc(CNc2cnn(C)c(=O)c2Cl)c1` was -8.78%.
In the case of `CCCN(Cc1ccccc1)Cn1nc(C)c2c(C)onc2c1=O`, the cytotoxicity at 10 µM is -9.98%.
In the case of `COc1cc(C)nc(N2CCN(C(=O)c3ccc[nH]3)CC2)n1`, the cytotoxicity at 10 µM is -5.11%.
As to `COc1c(CNCC(c2cccc(F)c2)N(C)C)c(C(C)C)nn1C` (configuration not stated), the cytotoxicity at 10 µM was -3.27%.
The value for `COc1ccc(CCC2CCCCN2)cc1` (configuration not stated) was -9.83%; that for `Cc1cc(C[C@@H]2COC[C@H]2NCc2ccccc2C(F)(F)F)on1` was -6.15%; that for `CN(C)C(=O)C1OC2(CCN(c3ncc(F)cn3)CC2)c2ccccc21` (configuration not stated) was 6.27%.
On to `O=C(NCC1OCCc2cn(CC3CCOCC3)nc21)c1ccsc1` (configuration not stated), for which the cytotoxicity at 10 µM amounted to 4.84%.
Regarding `Cn1ncc2c1CN(Cc1ccccc1F)CC2COCC1CC1` (configuration not stated), the cytotoxicity at 10 µM amounted to 1.47%.
As for `COCCC(=O)N1CCC2(CCN(Cc3cccc(F)c3)CC2)C1`, the cytotoxicity at 10 µM was -75.9%.
For the compound `Cc1n[nH]cc1CNC1CCN(c2ccc(F)cc2)CC1`, the cytotoxicity at 10 µM is -54%.
As for `COCCN1CCOCC12CCN(c1ccc(C#N)cc1)CC2`, the cytotoxicity at 10 µM was -2.51%.
On to `Cc1ccc(N2C[C@H]3OCC[C@H]3[C@H](C(=O)NCC3CC3)C2)nn1`, for which the cytotoxicity at 10 µM is -75.7%.
For `Cc1nnc(N2CC[C@H]3C[C@H](C(=O)N4CCOCC4)O[C@H]3C2)s1`, the cytotoxicity at 10 µM is -0.671%.
Regarding `O=C(c1cc2c(s1)CCCC2)N1CCc2nc(C3CCCN3)ncc2C1` (configuration not stated), the cytotoxicity at 10 µM was -3.04%.
On to `Cc1cc(C(=O)N2CCC3(CC2)C(=O)N(C)CCN3CC(C)C)c(C)o1`, for which the cytotoxicity at 10 µM was -112%.
Regarding `c1ccc(COC[C@H]2CC[C@H]3[C@H](CCN3Cc3cccs3)O2)nc1`, the cytotoxicity at 10 µM was -85%.
For the compound `Fc1cccc(CN2C[C@@H]3COC[C@]3(COCc3ccncc3)C2)c1`, the cytotoxicity at 10 µM is -61.1%.
Take `O=C1NC2(CCNCC2)CC1c1ccccc1` (configuration not stated): the cytotoxicity at 10 µM is -72.7%.
To `CN(Cc1ccncc1)C1COC2(CCN(Cc3ccsc3)CC2)C1` (configuration not stated) belongs -91.8%; to `CCN1C[C@@H]2C[C@H](C(=O)NCc3cccnc3)[C@H](C1)O2`, 2.01%.

The values are drawn from ChEMBL document CHEMBL4513216, “Probing the Open Global Health Chemical Diversity Library for Multistage-Active Starting Points for Next-Generation Antimalarials” (ACS Infect Dis, 2020).
